Values joined by “and” are separate entries in the source; they are usually repeats but may differ in a detail not shown here. Identical values can stand only once.
Test system: U2OS
Test: Multiplex assay against U2OS
Format: toxicity, cell-based
Conditions: human, number of replicates 2
In short: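 Per cents of healthy-nucleus cells form the tubulin, mitochondrial-mass and membrane-permeability phenotype values. Live cells were stained at seeding with Hoechst33342, BioTracker Green Microtubule Cytoskeleton Dye, MitoTracker Red and Annexin V Alexa Fluor 680. After compound addition they were imaged on a CQ1 microscope at 37°C and 5% CO2, and CellPathfinder machine-learning gating split them into Hoechst high-intensity objects or normal cells, normal cells into healthy, pyknosed or fragmented nuclei, and pyknosed cells into mitotic or apoptotic.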

[1] = 12 h, 1 µM, compound concentration 1 uM
[2] = 12 h, 10 µM, compound concentration 10 uM
[3] = 24 h, 1 µM, compound concentration 1 uM
[4] = 24 h, 10 µM, compound concentration 10 uM
[5] = 48 h, 1 µM, compound concentration 1 uM
[6] = 48 h, 10 µM, compound concentration 10 uM

`CC(C)N(CCCCOCC(=O)NS(C)(=O)=O)c1cnc(-c2ccccc2)c(-c2ccccc2)n1` [SELEXIPAG] was tested, and the “Population Apoptotic (%)” value [1] was 100% and 38%, the “Population Fragmented Nuclei (%)” value [1] was 14% and 4% and the “Population Healthy Nuclei (%)” value [1] was 76% and 84%. The “Population Hoechst High Intensity Objects (%)” value [1] was 0%, the “Population Membrane Permeable-Phenotype (%)” value [1] was 0% and 1% and the “Population Mitochondria Different-Phenotype (%)” value [1] was 6% and 0%. For the same molecule, the “Population Normal (%)” value [1] was 100% and 99%, the “Population Pyknosed Nuclei (%)” value [1] was 9% and 11% and the “Population Tubulin-Different-Phenotype (%)” value [1] was 81% and 85%. The “Population Apoptotic (%)” value [2] was 33% and 45%, the “Population Fragmented Nuclei (%)” value [2] was 11% and 3% and the “Population Healthy Nuclei (%)” value [2] was 82% and 88%. The “Population Hoechst High Intensity Objects (%)” value [2] was 0%, the “Population Membrane Permeable-Phenotype (%)” value [2] was 2% and 1% and the “Population Mitochondria Different-Phenotype (%)” value [2] was 0%. For the same molecule, the “Population Mitotic Cells (%)” value [2] was 66% and 54%, the “Population Normal (%)” value [2] was 100% and 99% and the “Population Pyknosed Nuclei (%)” value [2] was 6% and 8%. The “Population Tubulin-Different-Phenotype (%)” value [2] was 97% and 87%, the “Population Apoptotic (%)” value [3] was 50% and 46% and the “Population Fragmented Nuclei (%)” value [3] was 5% and 2%. For the same molecule, the “Population Healthy Nuclei (%)” value [3] was 88% and 89%, the “Population Hoechst High Intensity Objects (%)” value [3] was 0% and the “Population Membrane Permeable-Phenotype (%)” value [3] was 3% and 1%. For the same molecule, the “Population Mitochondria Different-Phenotype (%)” value [3] was 0%, the “Population Mitotic Cells (%)” value [3] was 50% and 53% and the “Population Normal (%)” value [3] was 100%. The “Population Pyknosed Nuclei (%)” value [3] was 5% and 8%, the “Population Tubulin-Different-Phenotype (%)” value [3] was 84% and 91% and the “Population Apoptotic (%)” value [4] was 75% and 46%. For the same molecule, the “Population Healthy Nuclei (%)” value [4] was 73% and 89%, the “Population Hoechst High Intensity Objects (%)” value [4] was 0% and the “Population Membrane Permeable-Phenotype (%)” value [4] was 0% and 1%. For the same molecule, the “Population Mitochondria Different-Phenotype (%)” value [4] was 0%, the “Population Mitotic Cells (%)” value [4] was 25% and 53% and the “Population Normal (%)” value [4] was 100% and 99%. For the same molecule, the “Population Pyknosed Nuclei (%)” value [4] was 6%, the “Population Tubulin-Different-Phenotype (%)” value [4] was 100% and 94% and the “Population Apoptotic (%)” value [5] was 22% and 50%. For the same molecule, the “Population Healthy Nuclei (%)” value [5] was 67% and 94%, the “Population Hoechst High Intensity Objects (%)” value [5] was 0% and the “Population Membrane Permeable-Phenotype (%)” value [5] was 0% and 1%. The “Population Mitochondria Different-Phenotype (%)” value [5] was 0%, the “Population Mitotic Cells (%)” value [5] was 77% and 50% and the “Population Normal (%)” value [5] was 100%. The “Population Tubulin-Different-Phenotype (%)” value [5] was 85% and 93%, the “Population Apoptotic (%)” value [6] was 36% and 56% and the “Population Fragmented Nuclei (%)” value [6] was 6% and 4%. The “Population Healthy Nuclei (%)” value [6] was 83% and 90%, the “Population Hoechst High Intensity Objects (%)” value [6] was 0% and the “Population Membrane Permeable-Phenotype (%)” value [6] was 1%. For the same molecule, the “Population Mitochondria Different-Phenotype (%)” value [6] was 0%, the “Population Mitotic Cells (%)” value [6] was 63% and 43% and the “Population Normal (%)” value [6] was 100% and 99%. The “Population Pyknosed Nuclei (%)” value [6] was 9% and 4% and the “Population Tubulin-Different-Phenotype (%)” value [6] was 97% and 94%.
With `CN(C)[C@H]1CC[C@H](Nc2ncc3ncnc(Nc4ccc(F)c(Cl)c4)c3n2)CC1` the “Population Fragmented Nuclei (%)” value [1] was 46% and 17%, the “Population Healthy Nuclei (%)” value [1] was 42% and 68% and the “Population Hoechst High Intensity Objects (%)” value [1] was 0%. The “Population Membrane Permeable-Phenotype (%)” value [1] was 4% and 1%, the “Population Mitochondria Different-Phenotype (%)” value [1] was 4% and 1% and the “Population Mitotic Cells (%)” value [1] was 100% and 64%. The “Population Normal (%)” value [1] was 100% and 99%, the “Population Pyknosed Nuclei (%)” value [1] was 10% and 14% and the “Population Tubulin-Different-Phenotype (%)” value [1] was 76% and 89%. For the same molecule, the “Population Apoptotic (%)” value [2] was 6% and 13%, the “Population Fragmented Nuclei (%)” value [2] was 38% and 27% and the “Population Healthy Nuclei (%)” value [2] was 36%. For the same molecule, the “Population Hoechst High Intensity Objects (%)” value [2] was 9% and 11%, the “Population Membrane Permeable-Phenotype (%)” value [2] was 7% and 2% and the “Population Mitochondria Different-Phenotype (%)” value [2] was 6% and 1%. For the same molecule, the “Population Mitotic Cells (%)” value [2] was 93% and 86%, the “Population Normal (%)” value [2] was 90% and 88% and the “Population Pyknosed Nuclei (%)” value [2] was 25% and 35%. For the same molecule, the “Population Tubulin-Different-Phenotype (%)” value [2] was 50% and 81%, the “Total Cell Count” value [2] was 197 and 472 and the “Population Apoptotic (%)” value [3] was 16% and 47%. The “Population Healthy Nuclei (%)” value [3] was 43% and 76%, the “Population Hoechst High Intensity Objects (%)” value [3] was 0% and the “Population Membrane Permeable-Phenotype (%)” value [3] was 0% and 3%. The “Population Mitochondria Different-Phenotype (%)” value [3] was 0% and 1%, the “Population Mitotic Cells (%)” value [3] was 83% and 52% and the “Population Normal (%)” value [3] was 100% and 99%. The “Population Pyknosed Nuclei (%)” value [3] was 9% and 11%, the “Population Tubulin-Different-Phenotype (%)” value [3] was 75% and 92% and the “Population Apoptotic (%)” value [4] was 17% and 10%. The “Population Fragmented Nuclei (%)” value [4] was 40% and 25%, the “Population Healthy Nuclei (%)” value [4] was 33% and 40% and the “Population Hoechst High Intensity Objects (%)” value [4] was 14% and 9%. The “Population Membrane Permeable-Phenotype (%)” value [4] was 8% and 2%, the “Population Mitochondria Different-Phenotype (%)” value [4] was 2% and 0% and the “Population Mitotic Cells (%)” value [4] was 82% and 89%. The “Population Normal (%)” value [4] was 85% and 90%, the “Population Pyknosed Nuclei (%)” value [4] was 26% and 33% and the “Population Tubulin-Different-Phenotype (%)” value [4] was 61% and 82%. The “Population Apoptotic (%)” value [5] was 75% and 60%, the “Population Healthy Nuclei (%)” value [5] was 39% and 76% and the “Population Hoechst High Intensity Objects (%)” value [5] was 0%. For the same molecule, the “Population Membrane Permeable-Phenotype (%)” value [5] was 3% and 1%, the “Population Mitochondria Different-Phenotype (%)” value [5] was 0% and 1% and the “Population Mitotic Cells (%)” value [5] was 25% and 39%. For the same molecule, the “Population Normal (%)” value [5] was 100% and 99%, the “Population Pyknosed Nuclei (%)” value [5] was 5% and 8% and the “Population Tubulin-Different-Phenotype (%)” value [5] was 71% and 89%. For the same molecule, the “Population Apoptotic (%)” value [6] was 18% and 14%, the “Population Fragmented Nuclei (%)” value [6] was 36% and 26% and the “Population Healthy Nuclei (%)” value [6] was 38% and 47%. The “Population Hoechst High Intensity Objects (%)” value [6] was 13% and 10%, the “Population Membrane Permeable-Phenotype (%)” value [6] was 9% and 1% and the “Population Mitochondria Different-Phenotype (%)” value [6] was 4% and 0%. The “Population Mitotic Cells (%)” value [6] was 81% and 85%, the “Population Normal (%)” value [6] was 86% and 89% and the “Population Pyknosed Nuclei (%)” value [6] was 25%. For the same molecule, the “Population Tubulin-Different-Phenotype (%)” value [6] was 53% and 79%.
`C[C@H](N)Cn1ccc2cc(F)c(Cl)cc21.O=C(O)/C=C/C(=O)O` was tested, and the “Population Apoptotic (%)” value [1] was 47% and 66%, the “Population Fragmented Nuclei (%)” value [1] was 4% and 8% and the “Population Healthy Nuclei (%)” value [1] was 87% and 84%. For the same molecule, the “Population Hoechst High Intensity Objects (%)” value [1] was 0%, the “Population Membrane Permeable-Phenotype (%)” value [1] was 0% and the “Population Mitochondria Different-Phenotype (%)” value [1] was 0%. The “Population Mitotic Cells (%)” value [1] was 52% and 33%, the “Population Normal (%)” value [1] was 99% and 100% and the “Population Pyknosed Nuclei (%)” value [1] was 8% and 6%. The “Population Tubulin-Different-Phenotype (%)” value [1] was 94% and 44%, the “Population Apoptotic (%)” value [2] was 40% and 50% and the “Population Fragmented Nuclei (%)” value [2] was 5% and 12%. The “Population Healthy Nuclei (%)” value [2] was 88% and 75%, the “Population Hoechst High Intensity Objects (%)” value [2] was 0% and the “Population Membrane Permeable-Phenotype (%)” value [2] was 1% and 8%. For the same molecule, the “Population Mitochondria Different-Phenotype (%)” value [2] was 1% and 0%, the “Population Mitotic Cells (%)” value [2] was 60% and 50% and the “Population Normal (%)” value [2] was 99% and 100%. The “Population Pyknosed Nuclei (%)” value [2] was 6% and 12%, the “Population Tubulin-Different-Phenotype (%)” value [2] was 62% and 37% and the “Population Apoptotic (%)” value [3] was 100% and 62%. For the same molecule, the “Population Fragmented Nuclei (%)” value [3] was 6% and 1%, the “Population Healthy Nuclei (%)” value [3] was 91% and 90% and the “Population Hoechst High Intensity Objects (%)” value [3] was 0%. The “Population Membrane Permeable-Phenotype (%)” value [3] was 0%, the “Population Mitochondria Different-Phenotype (%)” value [3] was 0% and the “Population Normal (%)” value [3] was 100% and 99%. The “Population Pyknosed Nuclei (%)” value [3] was 2% and 7%, the “Population Tubulin-Different-Phenotype (%)” value [3] was 54% and 88% and the “Population Apoptotic (%)” value [4] was 42% and 80%. For the same molecule, the “Population Fragmented Nuclei (%)” value [4] was 3% and 9%, the “Population Healthy Nuclei (%)” value [4] was 89% and 78% and the “Population Hoechst High Intensity Objects (%)” value [4] was 0%. For the same molecule, the “Population Membrane Permeable-Phenotype (%)” value [4] was 1% and 3%, the “Population Mitochondria Different-Phenotype (%)” value [4] was 1% and 0% and the “Population Mitotic Cells (%)” value [4] was 57% and 20%. For the same molecule, the “Population Normal (%)” value [4] was 99% and 100%, the “Population Pyknosed Nuclei (%)” value [4] was 6% and 12% and the “Population Tubulin-Different-Phenotype (%)” value [4] was 73% and 31%. The “Population Apoptotic (%)” value [5] was 54% and 34%, the “Population Fragmented Nuclei (%)” value [5] was 5% and 2% and the “Population Healthy Nuclei (%)” value [5] was 83% and 90%. For the same molecule, the “Population Hoechst High Intensity Objects (%)” value [5] was 0%, the “Population Membrane Permeable-Phenotype (%)” value [5] was 0% and 1% and the “Population Mitochondria Different-Phenotype (%)” value [5] was 0%. For the same molecule, the “Population Mitotic Cells (%)” value [5] was 45% and 65%, the “Population Normal (%)” value [5] was 100% and the “Population Pyknosed Nuclei (%)” value [5] was 11% and 7%. For the same molecule, the “Population Tubulin-Different-Phenotype (%)” value [5] was 69% and 92%, the “Population Apoptotic (%)” value [6] was 50% and 52% and the “Population Fragmented Nuclei (%)” value [6] was 10% and 5%. The “Population Healthy Nuclei (%)” value [6] was 75% and 89%, the “Population Hoechst High Intensity Objects (%)” value [6] was 0% and the “Population Membrane Permeable-Phenotype (%)” value [6] was 1%. For the same molecule, the “Population Mitochondria Different-Phenotype (%)” value [6] was 0%, the “Population Mitotic Cells (%)” value [6] was 50% and 47% and the “Population Normal (%)” value [6] was 100%. The “Population Pyknosed Nuclei (%)” value [6] was 13% and 5% and the “Population Tubulin-Different-Phenotype (%)” value [6] was 55% and 81%.
